What is called MIC is the lowest concentration that inhibits growth of the organism. A high value points to a less susceptible organism.

The subject of experiment [1] is Erwinia amylovora. Kind of experiment: Bactericidal activity against Erwinia amylovora at 1.6 ug/ml after 24 hr by BacLight bacterial viability fluorescence assay. The experiment is classed as functional, organism-based.
The next experiment concerns Trichoderma viride. Kind of experiment: Antifungal activity against Hypocrea rufa at 12.5 to 25 ug/ml after 96 hr by spectrophotometry. The experiment is classed as functional, organism-based. Put shortly: (§1)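 Spore germination assay. Spores taken from 4-week-old PDA cultures kept in the dark at 24 °C and adjusted to 1 × 10⁵ spores/mL. 100 µL of spores added to serial dilutions of derivatives in PDB, from 1 mg/mL DMSO stocks. Value is the minimum concentration inhibiting germination. DMSO-only controls.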

Experiment [2] relates to Xanthomonas campestris. Kind of experiment: Bactericidal activity against Xanthomonas euvesicatoria at 6.3 ug/ml after 24 hr by BacLight bacterial viability fluorescence assay. It is filed as functional, organism-based.
Another experiment concerns Trichoderma reesei. Kind of experiment: Antifungal activity against Trichoderma reesei at 12.5 to 25 ug/ml after 96 hr by spectrophotometry. The experiment is classed as functional, organism-based. Summed up: as §1
Experiment [3] has as its system Erwinia amylovora. Kind of experiment: Antibacterial activity against Erwinia amylovora after 24 hr by spectrophotometry. It is filed as functional. Put shortly: (§2)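 Bacterial isolates grown overnight at 37 °C to OD600 0.2. 5 µL of suspension incubated with serial dilutions of derivatives (100 to 0.05 µg) from 1 mg/mL DMSO stocks, 37 °C for 24 h. OD600 read; net growth is OD after 24 h minus OD at start. Percent inhibition is (untreated − treated)/untreated × 100. Two separate replicates. DMSO-only controls.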

The test system of experiment [4] is Fusarium oxysporum. Kind of experiment: Antifungal activity against Fusarium oxysporum at 12.5 to 25 ug/ml after 96 hr by spectrophotometry. It is filed as functional, organism-based. Put shortly: as §1
For experiment [5], the system named is Aspergillus niger. Kind of experiment: Antifungal activity against Aspergillus niger at 12.5 to 25 ug/ml after 96 hr by spectrophotometry. It is filed as functional, organism-based. Summed up: as §1
Experiment [6] concerns Pseudomonas fluorescens. Kind of experiment: Antibacterial activity against Pseudomonas fluorescens after 24 hr by spectrophotometry. It is filed as functional. Summed up: as §2
The test system of experiment [7] is Pseudomonas fluorescens. Kind of experiment: Bactericidal activity against Pseudomonas fluorescens at 3.1 ug/ml after 24 hr by BacLight bacterial viability fluorescence assay. It is filed as functional, organism-based.
Experiment [8] concerns Xanthomonas campestris. Kind of experiment: Antibacterial activity against Xanthomonas campestris pv. vesicatoria after 24 hr by spectrophotometry. It is filed as functional. Summed up: as §2
Experiment [9] concerns Pectobacterium carotovorum. Kind of experiment: Bactericidal activity against Pectobacterium carotovorum at 3.1 ug/ml after 24 hr by BacLight bacterial viability fluorescence assay. The experiment is classed as functional, organism-based.
Experiment [10] deals with Penicillium sp. Kind of experiment: Antifungal activity against Penicillium sp. at 12.5 to 25 ug/ml after 96 hr by spectrophotometry. It is filed as functional, organism-based. Summed up: as §1
Experiment [11] relates to Pectobacterium carotovorum. Kind of experiment: Antibacterial activity against Pectobacterium carotovorum after 24 hr by spectrophotometry. It is filed as functional. Summed up: as §2
In experiment [12] the test system is Centaurea maculosa. Kind of experiment: Herbicidal activity against Centaurea maculosa assessed as shoot growth inhibition at 200 ug/ml after 7 days. It is filed as functional, organism-based. Summed up: (§3)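 Ten-day-old seedlings were placed in 5 mL liquid MS basal medium and given filter-sterilized compound at 10, 50, 100 or 200 µg mL^-1. Controls received a methanol vehicle. Cultures were kept at 27 ± 2 °C, shaken at 90 rpm, under 24 µmol m^-2 s^-1 light for 7 days. Shoot and root differentiation were given as percent inhibition versus untreated control, mean ± SD, n = 5.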

A further experiment deals with Arabidopsis thaliana. Kind of experiment: Herbicidal activity against Arabidopsis thaliana assessed as shoot growth inhibition at 200 ug/ml after 7 days. It is filed as functional, organism-based. Summed up: as §3
In a further experiment the test system is Ocimum basilicum. Kind of experiment: Herbicidal activity against Ocimum basilicum assessed as shoot growth inhibition at 200 ug/ml after 7 days. The experiment is classed as functional, organism-based. Put shortly:
as §3

Experiment [13] deals with Centaurea maculosa. Kind of experiment: Herbicidal activity against Centaurea maculosa assessed as inhibition of root differentiation at 200 ug/ml after 7 days. It is filed as functional, organism-based. Summed up: as §3
For the next experiment, the system named is Solanum lycopersicum. Kind of experiment: Herbicidal activity against Solanum lycopersicum (tomato) assessed as shoot growth inhibition at 200 ug/ml after 7 days. The experiment is classed as functional, organism-based. Put shortly: as §3
Another experiment concerns Gaillardia aristata. Kind of experiment: Herbicidal activity against Gaillardia aristata assessed as shoot growth inhibition at 200 ug/ml after 7 days. It is filed as functional, organism-based. Put shortly: as §3
Experiment [14] concerns Fusarium oxysporum. Kind of experiment: Antifungal activity against Fusarium oxysporum at 25 ug/ml after 96 hr by spectrophotometry. The experiment is classed as functional, organism-based. Put shortly: as §1
In experiment [15] the test system is Aspergillus niger. Kind of experiment: Antifungal activity against Aspergillus niger at 25 ug/ml after 96 hr by spectrophotometry. It is filed as functional, organism-based. Put shortly: (§4)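 Spores from 4-week-old cultures grown on PDA at 24 °C in the dark were rinsed off in sterile water and adjusted to 1 × 10⁵ spores mL^-1. Spores were incubated with serial dilutions in PDB in 96-well plates at 37 °C under humidity. Controls were DMSO vehicle and (+)-catechin.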

Experiment [16] concerns Penicillium sp. Kind of experiment: Antifungal activity against Penicillium sp. at 25 ug/ml after 96 hr by spectrophotometry. It is filed as functional, organism-based. Put shortly:
as §4

Values after ≈ are worked out from the molar mass of the structure shown. Active and inactive are the calls of the source. The calls are words filed in the database; no cut-off is given here.

As to `CC1(C)O[C@H]2Cc3c(O)cc(O)cc3O[C@@H]2c2cc(O)c(O)cc21`, the outcome (in the experiment with Erwinia amylovora [1]; in the experiment with Xanthomonas campestris [2]; in the experiment with Pseudomonas fluorescens [7]; in experiment [9]) was Active. The result in the experiment on Trichoderma viride, in the experiment with Trichoderma reesei, in the experiment with Fusarium oxysporum [4], in the experiment with Aspergillus niger [5] and in the experiment with Penicillium sp. [10] was inactive. The minimum inhibitory concentration (MIC) against Erwinia amylovora [3] came out at 3.1 µg/mL (≈ 9.38 µM); against Pseudomonas fluorescens [6], 3.1 µg/mL (≈ 9.38 µM); against Xanthomonas campestris [8], 6.3 µg/mL (≈ 19.1 µM); in experiment [11], 1.6 µg/mL (≈ 4.84 µM).
Take `CC1(C)OC2Cc3c(O)cc(O)cc3OC2c2cc(O)c(O)cc21` (racemic): the “growth inhibition (GI)” value with Centaurea maculosa [12], with Arabidopsis thaliana, in the experiment on Ocimum basilicum, in the experiment with Solanum lycopersicum and in the experiment with Gaillardia aristata was “Active” in each case. For the same compound, the result (in the experiment on Erwinia amylovora [1]; in the experiment with Xanthomonas campestris [2]; in the experiment on Pseudomonas fluorescens [7]; in experiment [9]) was Active. For the same compound, the outcome in the experiment with Trichoderma viride, in the experiment with Trichoderma reesei, in the experiment on Fusarium oxysporum [4], with Aspergillus niger [5] and in the experiment with Penicillium sp. [10] was inactive. In the experiment on Centaurea maculosa [13], the inhibition entry was “Active”. Further, the MIC (with Erwinia amylovora [3]; with Pseudomonas fluorescens [6]; against Xanthomonas campestris [8]; in experiment [11]) was 12.5 µg/mL (≈ 37.8 µM) each time.
Take `COc1cc(OC)c2c(c1)OC(c1ccc(OC)c(OC)c1)C(O)C2` (racemic): the “growth inhibition (GI)” value with Centaurea maculosa [12], with Arabidopsis thaliana, with Ocimum basilicum, in the experiment with Solanum lycopersicum and in the experiment with Gaillardia aristata was “Active” throughout. For the same compound, the result (in the experiment with Erwinia amylovora [1]; in the experiment on Xanthomonas campestris [2]; in the experiment with Pseudomonas fluorescens [7]; in [9]) was Active. For the same compound, the result in the experiment on Trichoderma viride, with Trichoderma reesei, with Fusarium oxysporum [4], in the experiment with Aspergillus niger [5] and in the experiment on Penicillium sp. [10] was inactive. For the same compound, the inhibition entry with Centaurea maculosa [13] is “Active”. The MIC against Erwinia amylovora [3] was determined as 12.5 µg/mL (≈ 36.1 µM); against Pseudomonas fluorescens [6], 12.5 µg/mL (≈ 36.1 µM); against Xanthomonas campestris [8], 12.5 µg/mL (≈ 36.1 µM); in [11], 6.3 µg/mL (≈ 18.2 µM).
In the case of `Oc1cc(O)c2c(c1)OC(c1ccc(O)c(O)c1)C(O)C2` (racemic), the outcome (in the experiment with Erwinia amylovora [1]; in the experiment on Xanthomonas campestris [2]; in the experiment on Pseudomonas fluorescens [7]; in [9]) was Active. Further, the outcome in the experiment on Trichoderma viride, in the experiment on Trichoderma reesei, with Fusarium oxysporum [4], with Aspergillus niger [5] and in the experiment with Penicillium sp. [10] was inactive.
For `CC(=O)Oc1cc(OC(C)=O)c2c(c1)OC(c1ccc(OC(C)=O)c(OC(C)=O)c1)C(OC(C)=O)C2` (racemic) [(+/-)-PENTAACETYLCATECHIN], the outcome (with Erwinia amylovora [1]; in the experiment on Xanthomonas campestris [2]; with Pseudomonas fluorescens [7]; in [9]) was Active. Also, the outcome with Trichoderma viride, in the experiment with Trichoderma reesei, in the experiment on Fusarium oxysporum [4], with Aspergillus niger [5] and in the experiment with Penicillium sp. [10] was inactive. The MIC against Erwinia amylovora [3] amounted to 25 µg/mL (≈ 50 µM); against Pseudomonas fluorescens [6] it was 12.5 µg/mL (≈ 25 µM); in the experiment with Xanthomonas campestris [8] it was 25 µg/mL (≈ 50 µM); in experiment [11], 25 µg/mL (≈ 50 µM).
Regarding `CC(=O)Oc1cc(OC(C)=O)c2c(c1)O[C@H](c1ccc(OC(C)=O)c(OC(C)=O)c1)[C@@H](OC(C)=O)C2` [CATECHIN PENTAACETATE], the outcome (with Erwinia amylovora [1]; in the experiment on Xanthomonas campestris [2]; in the experiment with Fusarium oxysporum [14]; in the experiment on Pseudomonas fluorescens [7]; in [9]) was Active. For the same compound, the result with Trichoderma viride, in the experiment on Trichoderma reesei, with Aspergillus niger [5] and in the experiment on Penicillium sp. [10] was inactive. Also, the MIC (against Erwinia amylovora [3]; with Pseudomonas fluorescens [6]; against Xanthomonas campestris [8]; in experiment [11]) was 6.3 µg/mL (≈ 12.6 µM) each time.
`COc1cc(OC)c2c(c1)O[C@H](c1ccc(OC)c(OC)c1)[C@@H](O)C2` [CATECHIN TETRAMETHYLETHER]: the outcome (in the experiment on Erwinia amylovora [1]; with Xanthomonas campestris [2]; in the experiment on Aspergillus niger [15]; with Pseudomonas fluorescens [7]; in experiment [9]; in the experiment with Penicillium sp. [16]) was Active. The result in the experiment on Trichoderma viride, in the experiment with Trichoderma reesei and in the experiment on Fusarium oxysporum [4] was inactive. The MIC worked out at 25 µg/mL (≈ 72.2 µM) in the experiment on Erwinia amylovora [3], 6.3 µg/mL (≈ 18.2 µM) in the experiment on Pseudomonas fluorescens [6], 25 µg/mL (≈ 72.2 µM) in the experiment with Xanthomonas campestris [8] and 6.3 µg/mL (≈ 18.2 µM) in experiment [11].
Consider `Oc1cc(O)c2c(c1)O[C@H](c1ccc(O)c(O)c1)[C@@H](O)C2` [CIANIDANOL], for which the outcome in the experiment on Erwinia amylovora [1], with Trichoderma viride, in the experiment on Xanthomonas campestris [2], with Trichoderma reesei, with Fusarium oxysporum [4] and in the experiment with Aspergillus niger [5] was Active. For the same compound, the outcome (in the experiment with Pseudomonas fluorescens [7]; in [9]; in the experiment on Penicillium sp. [10]) was Active. Also, the MIC (with Erwinia amylovora [3]; with Pseudomonas fluorescens [6]; against Xanthomonas campestris [8]; in [11]) was 1.6 µg/mL (≈ 5.51 µM) throughout.

(Values after ChEMBL document CHEMBL3044548, “Phytotoxic and antimicrobial activities of catechin derivatives” (2004).)
